Reference: ChEMBL document CHEMBL5230168, “Design, synthesis, and biological evaluation of new arjunolic acid derivatives as anticancer agents” (RSC Med Chem, 2023)
The source made the active and inactive calls. The rule behind the calls is not given here.

Assays:
[1] = Toxicity in Balb/c mouse assessed as hypothermia at 50 to 100 mg/kg, ip measured upto 24 hrs by Irwin test; assay type: organism-based; conditions: in vivo, dose 50-100 mg/kg
Method in brief: (§1)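 Irwin primary observation in female Balb/c mice aged 7–8 weeks, 3 per group. Single i.p. doses of 0.01, 0.1, 1, 5, 10, 50 and 100 mg kg−1 in 0.2% HPMC in saline; vehicle controls observed in parallel, non-blind. Standardized grid including rectal temperature and pupil diameter scored at 15, 30, 60, 120 and 180 min and 24 h, with continuous watch over 0–15 min.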

PANC-1 [2] = assay: Induction of apoptosis in human PANC-1 cells assessed as chromatin condensation at 0.47 to 2.82 uM incubated for 24 hrs by Hoechst 33342 staining based fluorescence microscopic analysis; assay type: functional, cell-based; conditions: dose 0.47-2.82 µM
Method in brief: (§2)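 PANC-1 at 6500 cells/well, pre-incubated 24 h, then treated for 24 h. Washed with PBS and stained with Hoechst 33342 (1 μg mL−1 in PBS) 10 min at 37 °C in the dark. Nuclear morphology imaged by high-content fluorescence microscopy with a DAPI filter. Untreated cells as control.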

PANC-1 [3] = assay: Induction of apoptosis in human PANC-1 cells assessed as necrotic cells at […] incubated for 24 hrs by Annexin V-FITC/PI staining based flow cytometric analysis (reference value: 3.9%); assay type: functional
Method in brief: (§3)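 PANC-1 seeded at 2 × 10^5 cells/well, grown 24 h, then treated 24 h. PI added just before flow cytometry. Quadrant percentages given as mean ± SD of three experiments. Untreated control.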

A549 = assay: Cytotoxicity against human A549 cells assessed as inhibition of cell growth incubated for 72 hrs by MTT assay; assay type: functional, cell-based; conditions: A549, 72 h
Method in brief: (§4)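 Cells seeded per well (HT-29 4500, PANC-1 4000, SK-MEL-28 3200, A375 1200, A549 2500, H2170 and BJ 10 000) and left 24 h. They were then exposed to increasing concentrations for 72 h and incubated 1 h with MTT 0.5 mg mL−1. Formazan was dissolved in DMSO and absorbance read at 550 nm. IC50 from three independent experiments. Final DMSO ≤0.5%.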

PANC-1 [4] = assay: Synergistic cytotoxicity against human PANC-1 cells assessed as combination index at 0.24 uM incubated for 72 hrs in the presence of 12 uM gemcitabine by MTT assay; assay type: functional
PANC-1 [5] = assay: Induction of cell cycle arrest in human PANC-1 cells assessed as accumulation of cells at G0/G1 phase incubated for 24 hrs by PI staining based flow cytometric analysis; assay type: functional; conditions: dose 0.47-2.82 µM
[6] = Cytotoxicity against human BJ cells assessed as inhibition of cell growth incubated for 72 hrs by MTT assay; assay type: toxicity, cell-based; method in brief: as §4
[7] = Toxicity in Balb/c mouse assessed as decreased fear/startle at 50 to 100 mg/kg, ip measured upto 24 hrs by Irwin test; assay type: organism-based; conditions: in vivo, dose 50-100 mg/kg; method in brief: as §1
PANC-1 [8] = assay: Induction of apoptosis in human PANC-1 cells assessed as late apoptotic cells at 2.82 uM incubated for 24 hrs by Annexin V-FITC/PI staining based flow cytometric analysis (reference value: 1.1%); assay type: functional; method in brief: as §3
PANC-1 [9] = assay: Induction of cell cycle arrest in human PANC-1 cells assessed as accumulation of cells at G0/G1 phase at 1.88 uM incubated for 24 hrs by PI staining based flow cytometric analysis (Rvb= 51.8 %); assay type: functional
PANC-1 [10] = assay: Synergistic cytotoxicity against human PANC-1 cells assessed as combination index at 0.94 uM incubated for 72 hrs in the presence of 47 uM gemcitabine by MTT assay; assay type: functional
[11] = Selectivity index, ratio of IC50 for cytotoxicity against human BJ cells to IC50 for cytotoxicity against human PANC-1; assay type: toxicity, cell-based; conditions: BJ cells and PANC-1 cells, read-out: Ratio IC50
Method in brief: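 Selectivity index: BJ fibroblast IC50 over PANC-1 IC50, both from the 72 h MTT assay with 24 h pre-seeding (10 000 and 4000 cells/well). IC50 from three independent experiments.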

PANC-1 [12] = assay: Synergistic cytotoxicity against human PANC-1 cells assessed as combination index at 0.47 uM incubated for 72 hrs in the presence of 23.5 uM gemcitabine by MTT assay; assay type: functional
PANC-1 [13] = assay: Induction of apoptosis in human PANC-1 cells assessed as early apoptotic cells at 1.88 uM incubated for 24 hrs by Annexin V-FITC/PI staining based flow cytometric analysis (reference value: 5.2%); assay type: functional; method in brief: as §3
PANC-1 [14] = assay: Induction of apoptosis in human PANC-1 cells assessed as appearance of apoptotic bodies at 0.47 to 2.82 uM incubated for 24 hrs by Hoechst 33342 staining based fluorescence microscopic analysis; assay type: functional, cell-based; conditions: dose 0.47-2.82 µM; method in brief: as §2
A-375 = assay: Cytotoxicity against human A-375 cells assessed as inhibition of cell growth incubated for 72 hrs by MTT assay; assay type: functional, cell-based; conditions: A-375, 72 h; method in brief: as §4
[15] = Toxicity in Balb/c mouse assessed as occasional writhing at 0.01 to 10 mg/kg, ip measured upto 24 hrs by Irwin test; assay type: organism-based; conditions: in vivo, dose 0.01-10 mg/kg; method in brief: as §1
HT-29 = assay: Cytotoxicity against human HT-29 cells assessed as inhibition of cell growth incubated for 72 hrs by MTT assay; assay type: functional, cell-based; conditions: HT-29, 72 h; method in brief: as §4
PANC-1 [16] = assay: Induction of apoptosis in human PANC-1 cells assessed as necrotic cells at 2.82 uM incubated for 24 hrs by Annexin V-FITC/PI staining based flow cytometric analysis (reference value: 3.9%); assay type: functional; method in brief: as §3
[17] = Toxicity in Balb/c mouse assessed as ptosis at 50 to 100 mg/kg, ip measured upto 24 hrs by Irwin test; assay type: organism-based; conditions: in vivo, dose 50-100 mg/kg; method in brief: as §1
[18] = Toxicity in Balb/c mouse assessed as decrease of abdominal muscle tone at 50 to 100 mg/kg, ip measured upto 24 hrs by Irwin test; assay type: organism-based; conditions: in vivo, dose 50-100 mg/kg; method in brief: as §1
PANC-1 [19] = assay: Inhibition of cell migration in human PANC-1 cells incubated upto 72 hrs by scratch wound healing assay; assay type: functional, cell-based; conditions: dose 0.47-2.82 µM
Method in brief: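 Confluent PANC-1 monolayers (4000 cells/well seeded, 24 h) were scratched with a P200 tip and washed with PBS. Medium with compound or 0.5% DMSO control was added. Wound area imaged by high-content microscopy at 0, 24, 48 and 72 h.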

[20] = Toxicity in Balb/c mouse assessed as transient observation of sole sign at 0.01 to 10 mg/kg, ip measured upto 24 hrs by Irwin test; assay type: organism-based; conditions: in vivo, dose 0.01-10 mg/kg; method in brief: as §1
PANC-1 [21] = assay: Induction of apoptosis in human PANC-1 cells assessed as early apoptotic cells at 0.94 uM incubated for 24 hrs by Annexin V-FITC/PI staining based flow cytometric analysis (reference value: 5.2%); assay type: functional; method in brief: as §3
PANC-1 [22] = assay: Induction of apoptosis in human PANC-1 cells assessed as viable cells at […] incubated for 24 hrs by Annexin V-FITC/PI staining based flow cytometric analysis (reference value: 89.8%); assay type: functional; conditions: read-out: Activity; method in brief: as §3
PANC-1 [23] = assay: Induction of cell cycle arrest in human PANC-1 cells assessed as decrease in S phase cells at 1.88 uM incubated for 24 hrs by PI staining based flow cytometric analysis (Rvb= 19.8 %); assay type: functional; design: scale not given: the % may be the effect or the level left
[24] = Toxicity in Balb/c mouse assessed as decrease of respiration at 50 to 100 mg/kg, ip measured upto 24 hrs by Irwin test; assay type: organism-based; conditions: in vivo, dose 50-100 mg/kg; method in brief: as §1
PANC-1 [25] = assay: Induction of apoptosis in human PANC-1 cells assessed as necrotic cells at 1.88 uM incubated for 24 hrs by Annexin V-FITC/PI staining based flow cytometric analysis (reference value: 3.9%); assay type: functional; method in brief: as §3

CCOC(=O)[C@]12CCC(C)(C)C[C@H]1C1=CC[C@@H]3[C@@]4(C)C(C=O)=C[C@@](C)(CO)[C@@H]4CC[C@@]3(C)[C@]1(C)CC2
Activity [1]: Toxic | Activity (PANC-1 [2]): inactive | Activity (PANC-1 [3]): 2.3% | IC50 (A549): 830 nM | CI (PANC-1 [4]): 0.75 | Activity (PANC-1 [5]): Dose-Dependent Effect | IC50 at 72 h [6]: 3060 nM | Activity [7]: Toxic | Activity (PANC-1 [8]): 3.5% | Activity (PANC-1 [9]): 70.2% | CI (PANC-1 [10]): 0.86 | selectivity ratio [11]: 6.5 | CI (PANC-1 [12]): 0.98 | Activity (PANC-1 [13]): 7.5% | Activity (PANC-1 [14]): inactive | IC50 (A-375): 580 nM | Activity [15]: Non-Toxic | IC50 (HT-29): 510 nM | Activity (PANC-1 [16]): 2% | Activity [17]: Toxic | Activity [18]: Toxic | inhibition (PANC-1 [19]): Dose-Dependent Effect | Activity [20]: Non-Toxic | Activity (PANC-1 [21]): 5.7% | viability (PANC-1 [22]): 91.7% | Activity (PANC-1 [23]): 3.7% | Activity [24]: Toxic | Activity (PANC-1 [25]): 3.1%
